Data from paper PMC3085959 (Journal of medicinal chemistry, 2011).
“Also recorded” adds a separate entry of the source.

Experiments:
rats = experiment: Rat forced swim test; format: in vivo; conditions: 10 mg/kg i.p., sub-chronic, 1 h before test, compared to vehicle
Method in brief: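 Male Sprague-Dawley rats (200–225 g), naive, used once, tested in cylinders of 24–25 °C water, 22 cm deep. A 15 min pretest was followed 24 h later by a 5 min test. Dosing was i.p. in 10% β-hydroxypropyl cyclodextrin (2 mL/kg), 15 min after pretest and 1 h before test. Imipramine 15 mg/kg was the reference. Blinded video immobility scoring, one-way ANOVA.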

[1] = system: cloned human dopamine receptor subtypes, serotonin receptor subtypes, alpha-adrenergic receptors, and opioid receptors; experiment: CNS receptor screening, NIMH PDSP primary binding assays; conditions: 10 μM
[2] = molecular target: dopamine transporter (DAT) (Rattus norvegicus, UniProt P23977); experiment: Inhibition of [3H]dopamine uptake by DAT in rat striatum; format: biochemical
Sequence of dopamine transporter (DAT) (P23977 whole entry): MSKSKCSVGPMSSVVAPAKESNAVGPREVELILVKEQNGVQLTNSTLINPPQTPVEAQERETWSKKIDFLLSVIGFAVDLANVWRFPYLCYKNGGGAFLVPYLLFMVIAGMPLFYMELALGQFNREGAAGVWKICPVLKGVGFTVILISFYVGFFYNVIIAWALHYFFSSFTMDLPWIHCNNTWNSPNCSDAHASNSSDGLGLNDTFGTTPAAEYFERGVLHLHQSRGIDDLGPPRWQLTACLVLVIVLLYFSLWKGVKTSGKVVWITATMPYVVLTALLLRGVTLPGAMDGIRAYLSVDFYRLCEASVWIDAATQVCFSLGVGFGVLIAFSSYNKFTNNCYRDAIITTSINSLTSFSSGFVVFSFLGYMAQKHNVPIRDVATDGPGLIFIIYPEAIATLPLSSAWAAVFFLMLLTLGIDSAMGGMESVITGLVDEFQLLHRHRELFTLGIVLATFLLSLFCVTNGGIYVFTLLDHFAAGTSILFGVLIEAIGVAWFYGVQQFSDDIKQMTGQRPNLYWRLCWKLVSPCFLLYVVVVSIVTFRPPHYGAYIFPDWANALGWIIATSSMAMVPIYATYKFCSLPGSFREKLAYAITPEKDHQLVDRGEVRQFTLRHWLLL

[3] = molecular target: serotonin transporter (SERT) (Rattus norvegicus, UniProt P31652); experiment: Inhibition of [3H]serotonin uptake by SERT in rat cerebral cortex; format: biochemical
Sequence of serotonin transporter (SERT) (P31652 whole entry): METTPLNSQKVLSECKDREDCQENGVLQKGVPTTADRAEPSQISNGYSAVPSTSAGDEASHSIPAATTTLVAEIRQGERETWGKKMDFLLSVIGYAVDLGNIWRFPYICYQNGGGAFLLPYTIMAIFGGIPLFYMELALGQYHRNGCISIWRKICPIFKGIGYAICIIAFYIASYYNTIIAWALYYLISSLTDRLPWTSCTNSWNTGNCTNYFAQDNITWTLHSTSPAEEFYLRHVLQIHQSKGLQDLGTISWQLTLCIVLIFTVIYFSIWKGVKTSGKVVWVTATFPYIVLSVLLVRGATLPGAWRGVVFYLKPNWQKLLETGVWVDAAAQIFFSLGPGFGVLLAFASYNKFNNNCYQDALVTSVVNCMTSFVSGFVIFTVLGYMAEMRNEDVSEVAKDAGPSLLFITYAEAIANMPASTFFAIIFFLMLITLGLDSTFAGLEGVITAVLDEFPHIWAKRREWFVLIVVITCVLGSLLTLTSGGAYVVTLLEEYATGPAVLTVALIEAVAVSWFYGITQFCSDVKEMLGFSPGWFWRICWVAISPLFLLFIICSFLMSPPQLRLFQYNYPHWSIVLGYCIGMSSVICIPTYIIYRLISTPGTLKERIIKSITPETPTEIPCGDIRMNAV

Q: Which “Effect on duration of immobility in the forced swimming test” value (rats) does the source give for Oc1cccc(CN[C@H]2CC[C@@H](C(c3ccccc3)c3ccccc3)OC2)c1 [Compound 10f, 3-((((3S,6S)-6-benzhydryltetrahydro-2H-pyran-3-yl)amino)methyl)phenol] here?
A: significant reduction of immobility; also recorded: high efficacy in reducing immobility; also recorded: more efficacious than imipramine

Q: What about the “Inhibition in CNS receptor screening, majority of the receptor target sites” value [1] of the same compound?
A: less than 50%

Q: And the “Inhibition in CNS receptor screening, a few other target sites” value ([1]; only marginally so in some cases)?
A: greater than 50%

Q: How did the Ki [2] turn out when c1ccc(C(c2ccccc2)[C@@H]2CC[C@H](NCc3cccs3)CO2)cc1 [Compound 10g, (3S,6S)-6-benzhydryl-N-(thiophen-2-ylmethyl)tetrahydro-2H-pyran-3-amine] was run?
A: 15.9 nM

Q: What about the Ki [3] of the same compound?
A: 12.9 nM
